Test results reported in ChEMBL document CHEMBL3352661, “Cryptochinones from Cryptocarya chinensis act as farnesoid X receptor agonists” (Bioorg Med Chem Lett, 2014).
The source made the active and inactive calls. The rule behind the calls is not given here.

Experiments:
[1] = test system: HepG2; experiment: Toxicity against human HepG2 cells assessed as effect on cell growth at 100 nM to 1 uM; format: cell-based; settings: hepg2, 0.1 µM
[2] = molecular target: T1, Bile acid receptor (Homo sapiens) (UniProt Q96RI1); experiment: (§1) Agonist activity at GAL4 DNA binding domain tagged FXR ligand binding domain (unknown origin) expressed in human HepG2 cells assessed as receptor transactivation measured by relative luciferase activity at 1 uM by luciferase reporter gene based mammalian one-hybrid assay relative to untreated control; format: cell-based
T1 sequence (whole entry): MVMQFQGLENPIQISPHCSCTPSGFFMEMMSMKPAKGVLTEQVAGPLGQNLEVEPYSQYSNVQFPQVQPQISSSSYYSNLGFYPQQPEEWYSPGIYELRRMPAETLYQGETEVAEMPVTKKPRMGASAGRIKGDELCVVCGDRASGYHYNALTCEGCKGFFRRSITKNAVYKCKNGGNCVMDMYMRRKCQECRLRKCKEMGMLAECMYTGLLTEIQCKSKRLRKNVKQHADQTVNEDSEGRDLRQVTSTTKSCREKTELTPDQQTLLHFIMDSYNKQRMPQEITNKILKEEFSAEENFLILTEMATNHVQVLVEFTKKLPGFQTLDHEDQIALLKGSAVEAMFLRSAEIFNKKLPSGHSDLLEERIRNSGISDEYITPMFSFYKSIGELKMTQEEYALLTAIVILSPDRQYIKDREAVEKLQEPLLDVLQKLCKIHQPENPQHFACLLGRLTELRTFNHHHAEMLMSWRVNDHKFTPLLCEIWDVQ
In short: (§2)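 HepG2 cells seeded at 1 × 10^5 cells/well in phenol red-free DMEM with 10% charcoal-stripped FBS and penicillin/streptomycin. Next day transfected with pGAL4-FXR LBD (2 µg), pG5-luc (6 µg) and pCMV-β-gal normalizer (1 µg). Treated 48 h at 100 nM–10 µM, DMSO vehicle, 10 µM CDCA reference. Luciferase/β-gal ratio expressed relative to DMSO (=1); at least triplicate.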

[3] = molecular target: T1, Bile acid receptor (Homo sapiens); experiment: as §1, with “100 nM” for “1 uM”; format: cell-based; in short: as §2
[4] = molecular target: T1, Bile acid receptor (Homo sapiens); experiment: Agonist activity at […] (unknown origin) expressed in human HepG2 cells co-expressing human SHP gene promoter assessed as transactivation of SHP promoter driven luciferase activity at 1 uM relative to untreated control; format: cell-based
[5] = molecular target: T1, Bile acid receptor (Homo sapiens); experiment: Agonist activity at […] (unknown origin) expressed in human HepG2 cells co-expressing human SHP gene promoter assessed as transactivation of SHP promoter driven luciferase activity at 100 nM relative to untreated control; format: cell-based
[6] = molecular target: T2, Peroxisome proliferator-activated receptor gamma (Homo sapiens) (UniProt P37231); experiment: Agonist activity at PPARgamma (unknown origin) by receptor transactivation assay
T2 sequence (whole entry): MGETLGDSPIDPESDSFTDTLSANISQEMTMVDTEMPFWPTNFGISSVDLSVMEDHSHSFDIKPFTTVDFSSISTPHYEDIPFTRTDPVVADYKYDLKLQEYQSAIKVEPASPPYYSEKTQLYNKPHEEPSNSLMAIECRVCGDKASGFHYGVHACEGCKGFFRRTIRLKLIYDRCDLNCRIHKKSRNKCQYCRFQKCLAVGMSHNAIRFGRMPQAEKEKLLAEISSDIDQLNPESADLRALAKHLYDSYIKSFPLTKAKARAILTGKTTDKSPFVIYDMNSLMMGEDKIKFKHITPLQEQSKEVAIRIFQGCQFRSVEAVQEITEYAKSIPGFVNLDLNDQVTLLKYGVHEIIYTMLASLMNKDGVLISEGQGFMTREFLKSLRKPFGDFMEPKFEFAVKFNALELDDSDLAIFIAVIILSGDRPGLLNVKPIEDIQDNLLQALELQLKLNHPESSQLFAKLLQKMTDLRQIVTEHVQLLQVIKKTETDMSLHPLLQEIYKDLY

[7] = molecular target: T1, Bile acid receptor (Homo sapiens); experiment: Agonist activity at […] (unknown origin) expressed in human HepG2 cells co-expressing rat CYP7A1 gene promoter assessed as transrepression of CYP7A1 promoter driven luciferase activity relative to untreated control; format: cell-based
In short: (§3)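 Transient transfection of HepG2 cells (1 × 10^5/well; phenol red-free DMEM, 10% charcoal-stripped FBS, pen/strep) with pCMV-FXR (2 µg), rat CYP7A1 promoter reporter prCYP7A1-luc (6 µg) and pCMV-β-gal (1 µg). After 48 h exposure to 100 nM–10 µM, lysate luciferase was normalized to β-gal and expressed relative to DMSO (=1). 10 µM CDCA reference; at least three determinations.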

[8] = molecular target: T1, Bile acid receptor (Homo sapiens); experiment: Agonist activity at […] (unknown origin) expressed in human HepG2 cells co-expressing rat CYP7A1 gene promoter assessed as transrepression of CYP7A1 promoter driven luciferase activity at 1 uM relative to untreated control; format: cell-based; in short: as §3
[9] = molecular target: T1, Bile acid receptor (Homo sapiens); experiment: Agonist activity at […] (unknown origin) expressed in human HepG2 cells co-expressing rat CYP7A1 gene promoter assessed as transrepression of CYP7A1 promoter driven luciferase activity at 100 nM relative to untreated control; format: cell-based; in short: as §3
[10] = molecular target: T1, Bile acid receptor (Homo sapiens); experiment: Agonist activity at […] (unknown origin) expressed in human HepG2 cells co-expressing human PLTP gene promoter assessed as transactivation of PLTP promoter driven luciferase activity relative to untreated control; format: cell-based
[11] = molecular target: T1, Bile acid receptor (Homo sapiens); experiment: Agonist activity at […] (unknown origin) expressed in human HepG2 cells co-expressing human PLTP gene promoter assessed as transactivation of PLTP promoter driven luciferase activity at 100 nM relative to untreated control; format: cell-based
In short: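 HepG2 cells (1 × 10^5 cells/well, phenol red-free DMEM, 10% charcoal-stripped FBS, pen/strep) transfected the next day with wild-type FXR plasmid pCMV-FXR (2 µg), pPLTP-Luc reporter (6 µg) and pCMV-β-gal (1 µg). Dosed 48 h at 100 nM–10 µM. Luciferase normalized to β-gal, expressed relative to DMSO (=1), 10 µM CDCA reference; mean ± SD of ≥3 determinations.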

[12] = molecular target: T1, Bile acid receptor (Homo sapiens); experiment: Agonist activity at […] (unknown origin) expressed in human HepG2 cells co-expressing rat CYP7A1 gene promoter assessed as transrepression of CYP7A1 promoter driven luciferase activity at 10 uM relative to untreated control; format: cell-based; in short: as §3
[13] = molecular target: T1, Bile acid receptor (Homo sapiens); experiment: Agonist activity at […] (unknown origin) expressed in human HepG2 cells co-expressing human SHP gene promoter assessed as transactivation of SHP promoter driven luciferase activity at 100 nM to 10 uM relative to untreated control; format: cell-based

SMILES | Activity [1] | fold change (FC) [2] | Activity [3] | fold change (FC) [4] | Activity [5] | Activity [6] | Activity [7] | Activity [8] | Activity [9] | Activity [10] | Activity [11] | inhibition [12] [%] | Activity [13]
CO[C@H]1CC2=C(C(=O)C[C@@H](c3ccccc3)O2)[C@H]2CC(=O)O[C@@H]12 [7-O-METHYLCRYPTOCHINONE A] | Non-toxic | 1.5 | inactive | 3 | Active | inactive | Dose-dependent effect | inactive | inactive | Dose-dependent effect | inactive | 60 | 
CO[C@H]1CC2=C(C(=O)C[C@@H](c3ccccc3)O2)[C@@H]2CC(=O)O[C@H]12 [7-O-METHYLCRYPTOCHINONE B] | Non-toxic | 1.5 | inactive | 3 | Active | inactive | Dose-dependent effect | inactive | inactive | Dose-dependent effect | inactive | 60 | 
O=C1C[C@@H]2C3=C(C[C@H](O)[C@@H]2O1)O[C@H](c1ccccc1)CC3=O [CRYPTOCHINONE A] | Non-toxic | 1.5 | inactive |  |  | inactive | Dose-dependent effect | Active | inactive | Dose-dependent effect | inactive | 60 | Active
O=C1C[C@H]2C3=C(C[C@H](O)[C@H]2O1)O[C@H](c1ccccc1)CC3=O [CRYPTOCHINONE B] | Non-toxic | 1.5 | inactive |  |  | inactive | Dose-dependent effect | Active | inactive | Dose-dependent effect | inactive | 60 | Active
